BindingDB's records for doi:10.1039/c1md00059d (Centre National De La Recherche Scientifique, 2011)

The compounds below were run against T1, Vitamin D3 receptor A (Danio rerio, UniProt Q9PTN2) (assay: Agonist activity at zebrafish VDR LBD assessed as binding affinity to TAMRA-labeled SRC-1 peptide by fluorescence anisotropy assay).
T1 sequence (Q9PTN2 whole entry): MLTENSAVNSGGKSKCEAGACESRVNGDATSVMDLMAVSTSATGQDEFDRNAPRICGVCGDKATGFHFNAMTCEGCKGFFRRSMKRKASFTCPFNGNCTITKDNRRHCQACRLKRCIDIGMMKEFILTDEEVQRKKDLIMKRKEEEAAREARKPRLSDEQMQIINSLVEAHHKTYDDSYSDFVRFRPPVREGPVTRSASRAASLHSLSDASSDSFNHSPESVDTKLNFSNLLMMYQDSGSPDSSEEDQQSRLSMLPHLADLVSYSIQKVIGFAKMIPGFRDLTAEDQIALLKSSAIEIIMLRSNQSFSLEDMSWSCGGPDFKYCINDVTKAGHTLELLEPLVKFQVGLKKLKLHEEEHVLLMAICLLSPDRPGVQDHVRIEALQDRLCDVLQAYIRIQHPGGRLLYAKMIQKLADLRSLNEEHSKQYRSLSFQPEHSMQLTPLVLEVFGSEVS
Procedure, shortened: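 Titrations were run in the presence of ligand, and peptide recruitment was monitored by fluorescence anisotropy to derive kd.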
In the case of [2H]C([2H])([2H])C(O)(CCC[C@H](CC#CC(O)(C(F)(F)F)C(F)(F)F)[C@H]1CC[C@H]2/C(=C/C=C3C[C@H](O)C[C@@H](O)C3)CCC[C@]12C)C([2H])([2H])[2H], the “Kd” value is reported as 1800 nM. With [2H]C([2H])([2H])C(O)(CCC[C@@H](CC#CC(O)(C(F)(F)F)C(F)(F)F)[C@H]1CC[C@H]2/C(=C/C=C3C[C@H](O)C[C@@H](O)C3)CCC[C@]12C)C([2H])([2H])[2H] the “Kd” value was 1800 nM. For C=C1/C(=C\C=C2/CCC[C@]3(C)[C@@H](C(CCCC(C)(C)O)CCCC(C)(C)O)CC[C@@H]23)C[C@H](O)C[C@H]1O, the “Kd” value was 3300 nM.
